Test results published in ChEMBL document CHEMBL4330057, “Second generation of diazachrysenes: Protection of Ebola virus infected mice and mechanism of action” (Eur J Med Chem, 2019).
pEC50: −log10 of the molar value. Activity calls are given as the source filed them. The calls are words filed in the database; no cut-off is given here.

Key:
[1] = Toxicity in 6 hrs post fertilized zebrafish embryo assessed as teratogenic effect by measuring pericardial edema up to 50 uM up to 120 hrs post fertilization by inverted microscopic method; set-up: species or system Danio rerio; conditions: in vivo
[2] = Toxicity in 6 hrs post fertilized zebrafish embryo assessed as teratogenic effect by measuring yolk absorption up to 50 uM up to 120 hrs post fertilization by inverted microscopic method; set-up: species or system Danio rerio; conditions: in vivo
HeLa [3] = test: Induction of lysosomotropism in human HeLa cells infected with Ebolavirus assessed as dense clustering in perinuclear region at 2 uM for 2 hrs by acridine orange staining based assay; format: functional, cell-based
Outline: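 HeLa cells pretreated 2 h, then acridine orange for 30 min, washed and imaged. Total intensity and average area of acridine orange fluorescence quantified by high-content imaging. Mean ± SD of 8 wells, about 3000 cells each, three independent experiments.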

[4] = Toxicity in 6 hrs post fertilized zebrafish embryo assessed as teratogenic effect by measuring growth retardation up to 50 uM up to 120 hrs post fertilization by inverted microscopic method; set-up: species or system Danio rerio; conditions: in vivo
[5] = Toxicity in 6 hrs post fertilized zebrafish embryo assessed as teratogenic effect by measuring malformation of notochord up to 50 uM up to 120 hrs post fertilization by inverted microscopic method; format: tissue-based, Danio rerio; conditions: in vivo
[6] = Toxicity in 6 hrs post fertilized zebrafish embryo assessed as lethal effect on egg coagulation up to 50 uM up to 120 hrs post fertilization by inverted microscopic method; set-up: species or system Danio rerio; conditions: in vivo
HeLa [7] = test: Induction of lysosomotropism in human HeLa cells infected with Ebolavirus assessed as expansion of acid compartments at 2 uM for 2 hrs by acridine orange staining based assay; format: functional, cell-based
Outline: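 HeLa cells were pretreated with compound for 2 h, then given acridine orange for 30 min and washed. Red AO fluorescence in acidic compartments was imaged, and total intensity and average area were scored by high-content imaging. Eight wells per point, about 3000 cells/well, mean ± SD, representative of three independent experiments.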

HeLa [8] = test: Cytotoxicity against human HeLa cells at 50 uM after 2 hrs; format: cell-based
[9] = Selectivity index, ratio of CC50 for HFF to EC50 for Ebolavirus H. sapiens-wt/1995/Kikwit-9510621 infected in human HeLa cells; format: toxicity, cell-based; conditions: read-out: Ratio CC50/EC50
[10] = Selectivity index, ratio of LC50 for toxicity in transgenic zebrafish embryo assessed as mortality to EC50 for Ebolavirus H. sapiens-wt/1995/Kikwit-9510621; conditions: read-out: Selectivity Index
[11] = Cytotoxicity against human HeLa cells after 2 hrs by high content imaging analysis; format: cell-based
Ebolavirus [12] = test: Antiviral activity against Ebolavirus H. sapiens-wt/1995/Kikwit-9510621 infected in HFF assessed as inhibition of viral infection pretreated for 2 hrs followed by viral infection and measured after 48 hrs by EboV GP immunostaining based high content imaging analysis; format: functional, organism-based; conditions: Orthoebolavirus
[13] = Toxicity in 6 hrs post fertilized zebrafish embryo assessed as teratogenic effect by measuring malformation of head up to 50 uM up to 120 hrs post fertilization by inverted microscopic method; format: tissue-based, Danio rerio; conditions: in vivo
[14] = Cytotoxicity against HFF after 2 hrs by high content imaging analysis; format: cell-based; conditions: human, HFF cells
[15] = Toxicity in 6 hrs post fertilized zebrafish embryo assessed as tail detachment up to 50 uM up to 120 hrs post fertilization by inverted microscopic method; set-up: species or system Danio rerio; conditions: in vivo
Ebolavirus [16] = test: Antiviral activity against Ebolavirus H. sapiens-wt/1995/Kikwit-9510621 infected in human HeLa cells assessed as inhibition of viral infection at 2 uM treated for 2 hrs after viral infection and measured after 24 hrs by EboV GP immunostaining based high content imaging analysis; format: functional, organism-based
[17] = Toxicity in 6 hrs post fertilized zebrafish embryo assessed as teratogenic effect by measuring effect on blood circulation up to 50 uM up to 120 hrs post fertilization by inverted microscopic method; set-up: species or system Danio rerio; conditions: in vivo
[18] = Toxicity in 6 hrs post fertilized zebrafish embryo assessed as teratogenic effect by measuring liver morphology and color up to 50 uM up to 120 hrs post fertilization by inverted microscopic method; format: tissue-based, Danio rerio; conditions: in vivo
[19] = Selectivity index, ratio of toxic concentration for hepatotoxicity in transgenic l-fabp:EGFP zebrafish embryo to EC50 for Ebolavirus H. sapiens-wt/1995/Kikwit-9510621; format: toxicity; conditions: read-out: Selectivity Index
[20] = Toxicity in 6 hrs post fertilized zebrafish embryo assessed as teratogenic effect by measuring scoliosis up to 50 uM up to 120 hrs post fertilization by inverted microscopic method; set-up: species or system Danio rerio; conditions: in vivo
[21] = Toxicity in 6 hrs post fertilized zebrafish embryo assessed as teratogenic effect by measuring malformation of sacculi/otoliths up to 50 uM up to 120 hrs post fertilization by inverted microscopic method; set-up: species or system Danio rerio; conditions: in vivo
Ebolavirus [22] = test: Antiviral activity against Ebolavirus H. sapiens-wt/1995/Kikwit-9510621 infected in human HeLa cells assessed as inhibition of viral infection pretreated for 2 hrs followed by viral infection and measured after 48 hrs by EboV GP immunostaining based high content imaging analysis; format: functional, organism-based; conditions: Orthoebolavirus, H. sapiens-wt/1995/Kikwit-9510621, HeLa; for pEC50: read-out: EC50
[23] = Binding affinity to AGP (unknown origin) at compound to protein molar ratio of 1:20 after 10 mins by fluorescence spectral analysis; format: ADME; conditions: human, isolated protein
Outline: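 Protein fluorescence spectra recorded while compound was added in increasing amounts. Stern-Volmer binding constant (KSV) derived from the fluorescence change.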

[24] = Toxicity in 6 hrs post fertilized zebrafish embryo assessed as mortality up to 120 hrs post fertilization; set-up: species or system Danio rerio; conditions: in vivo
[25] = Toxicity in 6 hrs post fertilized zebrafish embryo assessed as teratogenic effect by measuring malformation of tail up to 50 uM up to 120 hrs post fertilization by inverted microscopic method; format: tissue-based, Danio rerio; conditions: in vivo
[26] = Toxicity in 6 hrs post fertilized zebrafish embryo assessed as teratogenic effect by measuring yolk edema up to 50 uM up to 120 hrs post fertilization by inverted microscopic method; set-up: species or system Danio rerio; conditions: in vivo
Ebolavirus [27] = test: Antiviral activity against Ebolavirus H. sapiens-wt/1995/Kikwit-9510621 infected in human HeLa cells assessed as inhibition of viral infection at 2 uM pretreated for 2 hrs followed by viral infection and measured after 24 hrs by EboV GP immunostaining based high content imaging analysis; format: functional, organism-based
HeLa [28] = test: Induction of lysosomotropism in human HeLa cells infected with Ebolavirus assessed as increase in fluorescence intensity of acid compartments at 2 uM for 1 hr by Lysosensor DND189 staining based assay; format: functional, cell-based
Outline: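 HeLa cells were pretreated 1 h with compound (Bafilomycin A1 at 0.01 μM as acidification control), then stained with LysoSensor DND 189 for 10 min and washed. Live imaging at Ex/Em 443/505 nm. Fluorescence intensity per area was quantified by image analysis. Eight wells per point, about 3000 cells/well, mean ± SD, three independent experiments.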

HeLa [29] = test: Inhibition of lysosome fusion with autophagosome in human HeLa cells harboring GFP-LC3 assessed as increase in GFP-LC3-2 clustering up to 50 uM after 6 hrs by Western blot analysis; format: functional, cell-based
Outline: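 HeLa cells were exposed to compound for 6 h, then lysed and analysed by Western blot.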

[30] = Toxicity in 6 hrs post fertilized zebrafish embryo assessed as teratogenic effect by measuring effect on heart beat frequency up to 50 uM up to 120 hrs post fertilization by inverted microscopic method; set-up: species or system Danio rerio; conditions: in vivo

SMILES | Activity [1] | Activity [2] | Activity (HeLa [3]) | Activity [4] | Activity [5] | Activity [6] | Activity (HeLa [7]) | Activity (HeLa [8]) | selectivity ratio [9] | selectivity ratio [10] | CC50 at 2 h [11] | pEC50 (Ebolavirus [12]) | EC90 (Ebolavirus [12]) | Activity [13] | CC50 at 2 h [14] | Activity [15] | Activity (Ebolavirus [16]) | Activity [17] | Activity [18] | selectivity ratio [19] | further results
Cl.Cl.Cl.Cl.c1cc(NCCN2CCOCC2)c2ccc3c(ccc4c(NCCN5CCOCC5)ccnc43)c2n1 | Non-Toxic | Non-Toxic | Active | Non-Toxic | Non-Toxic | Non-Toxic | Active | Toxic | > 36.5 | 70 to 100 | > 20 µM | 6.26 | 1.36 µM | Non-Toxic | > 20 µM | Non-Toxic | inactive | Non-Toxic | Non-Toxic | 103 | Activity [20]: Non-Toxic; Activity [21]: Non-Toxic; EC90 (Ebolavirus [22]): < 5 µM; pEC50 (Ebolavirus [22]): 6.15; KSV [23]: 8.12 ×10⁴ /M; Activity [24]: Dose-dependent effect; LC50 [24]: 72.1 µM; Activity [25]: Non-Toxic; Activity [26]: Non-Toxic; Activity (Ebolavirus [27]): Active; Activity (HeLa [28]): Active; inhibition (HeLa [29]): Active; Activity [30]: Non-Toxic
Cl.Cl.Cl.Cl.c1cc(NCCCCN2CCOCC2)c2ccc3c(ccc4c(NCCN5CCOCC5)ccnc43)c2n1 | Non-Toxic | Non-Toxic | Active | Non-Toxic | Non-Toxic | Non-Toxic | Active | Toxic | 11.2 | 70 to 100 | 8 µM | 6.68 | 0.78 µM | Non-Toxic | 2.4 µM | Non-Toxic | inactive | Non-Toxic | Non-Toxic | 73 | Activity [20]: Non-Toxic; Activity [21]: Non-Toxic; EC90 (Ebolavirus [22]): 0.85 µM; pEC50 (Ebolavirus [22]): 6.59; KSV [23]: 6.12 ×10⁴ /M; Activity [24]: Dose-dependent effect; LC50 [24]: 18.9 µM; Activity [25]: Non-Toxic; Activity [26]: Non-Toxic; Activity (Ebolavirus [27]): Active; Activity (HeLa [28]): Active; inhibition (HeLa [29]): Active; Activity [30]: Non-Toxic
